The test system of assay [1] is HEL. Nature of the assay: Induction of apoptosis in human HEL cells after 24 hrs by 7-AAD-annexin-V/propidium iodide staining-based flow cytometric analysis. In kind it is functional, cell-based. A digest of the protocol: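 HEL cells (1 × 10⁵/well) grown 24 h, then treated 24 h at 0.5, 1 or 2 µM in fresh medium; 0.1% DMSO control. Cells collected, washed with cold PBS, stained in binding buffer with 7-AAD and propidium iodide (PE-Annexin V kit) 15 min at 25 °C in the dark; apoptotic fraction by flow cytometry.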
On the technique in general: In flow cytometry, cells or beads pass a laser one at a time.

The subject of assay [2] is HEL. Nature of the assay: Antitumor activity against human HEL cells xenografted in BALB/c-nu mouse assessed as inhibition of tumor growth at 100 mg/kg/day, po administered for 21 days measured every 3 days during compound dosing relative to control. The format is functional. Particulars: read-out: TGI. A digest of the protocol:
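HEL s.c. xenografts in male BALB/c-nu mice (6–8 weeks), randomized at ~100 mm³, 6 per group; daily oral dosing for 21 days versus PBS/DMSO vehicle group. […] Student's two-tailed t test, p < 0.05.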
For orientation: Xenograft models place foreign cells or tissue in a host animal.

Consider `O=C(CCCCCOc1no[n+]([O-])c1S(=O)(=O)c1ccccc1)NO`, for which the Activity entry in assay [1] was “Dose-dependent effect”. Moreover, the inhibition in vivo at 100 mg/kg/day in assay [2] is 38%.
